Series [1] deals with Integrin alpha-4/beta-1 (Homo sapiens, UniProt P05556+P13612). In words: Inhibition of integrin alpha4beta1 receptor in human whole blood by flow cytometry. The gist of the method: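 Human whole blood incubated with 3 mM MnCl2 and streptavidin-FITC, with or without 10 μg/mL biotinylated dimeric hVCAM-mFc. Compound added from tripling dilutions in TBS, 30 min at room temperature with shaking. Red cells lysed, leukocytes pelleted, washed twice in TBS and analysed by flow cytometry for bound VCAM; IC50 derived.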
Sequence of Integrin alpha-4/beta-1 (P05556 whole entry): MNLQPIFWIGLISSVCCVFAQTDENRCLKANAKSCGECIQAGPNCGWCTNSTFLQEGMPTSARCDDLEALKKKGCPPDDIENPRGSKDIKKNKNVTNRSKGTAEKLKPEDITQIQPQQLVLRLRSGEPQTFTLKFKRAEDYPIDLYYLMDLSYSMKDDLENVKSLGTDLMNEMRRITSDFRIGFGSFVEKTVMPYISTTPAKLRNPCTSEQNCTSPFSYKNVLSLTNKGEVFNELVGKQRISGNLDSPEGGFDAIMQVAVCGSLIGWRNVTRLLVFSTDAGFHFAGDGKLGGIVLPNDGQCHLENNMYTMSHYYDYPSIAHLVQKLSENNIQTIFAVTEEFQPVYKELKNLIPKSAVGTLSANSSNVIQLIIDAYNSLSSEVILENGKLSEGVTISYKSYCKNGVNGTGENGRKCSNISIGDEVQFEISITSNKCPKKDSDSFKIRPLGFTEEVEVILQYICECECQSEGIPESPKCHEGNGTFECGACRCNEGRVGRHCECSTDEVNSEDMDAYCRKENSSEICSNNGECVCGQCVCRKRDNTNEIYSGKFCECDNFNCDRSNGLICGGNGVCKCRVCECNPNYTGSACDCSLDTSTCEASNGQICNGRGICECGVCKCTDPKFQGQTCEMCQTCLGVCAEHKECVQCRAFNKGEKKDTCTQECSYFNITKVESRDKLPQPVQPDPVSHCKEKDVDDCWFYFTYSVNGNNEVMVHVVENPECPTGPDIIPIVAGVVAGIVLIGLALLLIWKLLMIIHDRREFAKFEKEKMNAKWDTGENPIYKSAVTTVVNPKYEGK
Sequence of Integrin alpha-4/beta-1 (P13612 whole entry): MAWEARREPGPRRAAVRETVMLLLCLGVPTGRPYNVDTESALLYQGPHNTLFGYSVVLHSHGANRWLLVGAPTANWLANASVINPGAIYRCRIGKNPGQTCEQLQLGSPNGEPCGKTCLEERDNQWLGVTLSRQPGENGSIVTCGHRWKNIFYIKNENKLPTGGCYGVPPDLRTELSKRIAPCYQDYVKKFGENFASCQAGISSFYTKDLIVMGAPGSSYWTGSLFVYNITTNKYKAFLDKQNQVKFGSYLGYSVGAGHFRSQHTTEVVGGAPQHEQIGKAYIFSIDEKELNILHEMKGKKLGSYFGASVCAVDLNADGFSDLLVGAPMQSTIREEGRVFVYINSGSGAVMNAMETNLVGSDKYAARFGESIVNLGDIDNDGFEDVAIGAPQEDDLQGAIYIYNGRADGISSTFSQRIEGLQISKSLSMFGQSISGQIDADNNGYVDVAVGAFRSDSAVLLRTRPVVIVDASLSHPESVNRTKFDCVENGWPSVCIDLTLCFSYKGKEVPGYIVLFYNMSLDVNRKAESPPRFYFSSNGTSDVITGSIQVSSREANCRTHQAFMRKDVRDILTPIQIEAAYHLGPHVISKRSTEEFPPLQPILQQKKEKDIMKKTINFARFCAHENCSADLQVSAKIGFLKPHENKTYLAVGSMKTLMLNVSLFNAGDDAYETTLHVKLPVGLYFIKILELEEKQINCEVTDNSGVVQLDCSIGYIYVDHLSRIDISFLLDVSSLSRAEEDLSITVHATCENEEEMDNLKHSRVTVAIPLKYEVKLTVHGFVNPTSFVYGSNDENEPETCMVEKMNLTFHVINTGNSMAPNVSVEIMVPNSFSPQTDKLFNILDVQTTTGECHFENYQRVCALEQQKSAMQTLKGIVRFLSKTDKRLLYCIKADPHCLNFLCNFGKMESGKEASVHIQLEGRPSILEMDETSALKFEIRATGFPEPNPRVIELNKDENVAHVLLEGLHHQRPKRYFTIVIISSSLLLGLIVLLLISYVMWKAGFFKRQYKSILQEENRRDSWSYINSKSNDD

A short description of series [2]: Metabolic stability in rat microsomes assessed as intrinsic clearance at 0.5 uM. Format: ADME, Microsome.
The target in series [3] is Cytochrome P450 3A4 (Homo sapiens, UniProt P08684). As to the kind of experiment: Inhibition of CYP3A4. In kind it is ADME.
Sequence of Cytochrome P450 3A4 (P08684 whole entry): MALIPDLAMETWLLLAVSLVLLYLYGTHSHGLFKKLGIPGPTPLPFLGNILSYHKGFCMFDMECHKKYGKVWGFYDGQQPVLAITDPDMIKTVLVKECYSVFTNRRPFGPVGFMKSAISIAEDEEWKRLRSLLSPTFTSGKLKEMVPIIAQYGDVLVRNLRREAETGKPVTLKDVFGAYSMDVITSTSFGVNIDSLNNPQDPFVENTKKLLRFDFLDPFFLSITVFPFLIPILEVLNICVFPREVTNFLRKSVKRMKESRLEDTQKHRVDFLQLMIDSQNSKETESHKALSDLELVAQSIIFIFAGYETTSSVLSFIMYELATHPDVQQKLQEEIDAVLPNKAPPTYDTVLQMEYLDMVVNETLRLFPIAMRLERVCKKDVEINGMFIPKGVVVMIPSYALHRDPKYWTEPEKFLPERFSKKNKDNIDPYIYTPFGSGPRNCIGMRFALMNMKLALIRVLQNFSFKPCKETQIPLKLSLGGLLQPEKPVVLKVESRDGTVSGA
Series [4] in a line: Metabolic stability in human microsomes assessed as intrinsic clearance at 0.5 uM. Format: ADME, Microsome.
Series [5] has as its target Cytochrome P450 2C9 (Homo sapiens, UniProt P11712). In words: Inhibition of CYP2C9. Format: ADME.
The target in series [6] is T1, Cytochrome P450 1A2 (Homo sapiens, UniProt P05177).
T1 sequence (P05177 whole entry): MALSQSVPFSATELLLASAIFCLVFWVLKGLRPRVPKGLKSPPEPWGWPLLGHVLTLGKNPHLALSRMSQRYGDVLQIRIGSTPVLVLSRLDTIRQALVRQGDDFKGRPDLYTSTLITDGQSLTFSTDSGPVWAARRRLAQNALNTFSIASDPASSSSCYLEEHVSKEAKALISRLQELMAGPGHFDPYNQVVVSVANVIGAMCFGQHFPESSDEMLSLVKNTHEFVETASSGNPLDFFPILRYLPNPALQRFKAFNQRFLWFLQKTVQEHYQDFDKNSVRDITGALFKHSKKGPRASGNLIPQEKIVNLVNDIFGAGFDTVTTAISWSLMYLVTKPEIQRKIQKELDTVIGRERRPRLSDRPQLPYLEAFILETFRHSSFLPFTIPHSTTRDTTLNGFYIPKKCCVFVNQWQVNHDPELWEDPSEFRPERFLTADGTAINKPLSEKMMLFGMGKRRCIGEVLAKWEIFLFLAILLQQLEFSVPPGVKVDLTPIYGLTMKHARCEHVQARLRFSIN
In words: Inhibition of CYP1A2. In kind it is ADME.

The nature of series [7]: Metabolic stability in mouse microsomes assessed as intrinsic clearance at 0.5 uM. Format: ADME, Microsome.
Series [8] deals with Cytochrome P450 2D6 (Homo sapiens, UniProt P10635). As to the kind of experiment: Inhibition of CYP2D6. Format: ADME.
Sequence of Cytochrome P450 2D6 (P10635 whole entry): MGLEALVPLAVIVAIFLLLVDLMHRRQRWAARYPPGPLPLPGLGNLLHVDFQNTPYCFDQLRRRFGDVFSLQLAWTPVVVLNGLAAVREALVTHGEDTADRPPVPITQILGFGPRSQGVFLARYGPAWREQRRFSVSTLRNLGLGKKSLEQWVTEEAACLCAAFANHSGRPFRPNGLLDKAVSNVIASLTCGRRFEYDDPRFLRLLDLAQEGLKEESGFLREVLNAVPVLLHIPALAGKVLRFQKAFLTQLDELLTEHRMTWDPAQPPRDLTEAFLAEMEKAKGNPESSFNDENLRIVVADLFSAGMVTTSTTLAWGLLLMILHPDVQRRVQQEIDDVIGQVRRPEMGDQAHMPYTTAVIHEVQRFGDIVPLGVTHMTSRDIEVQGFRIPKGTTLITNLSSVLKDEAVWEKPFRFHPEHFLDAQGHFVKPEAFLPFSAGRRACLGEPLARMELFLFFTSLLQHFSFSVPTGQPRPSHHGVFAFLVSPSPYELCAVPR

Some results are limits rather than exact numbers.

Sequence of Cytochrome P450 2C9 (P11712 whole entry): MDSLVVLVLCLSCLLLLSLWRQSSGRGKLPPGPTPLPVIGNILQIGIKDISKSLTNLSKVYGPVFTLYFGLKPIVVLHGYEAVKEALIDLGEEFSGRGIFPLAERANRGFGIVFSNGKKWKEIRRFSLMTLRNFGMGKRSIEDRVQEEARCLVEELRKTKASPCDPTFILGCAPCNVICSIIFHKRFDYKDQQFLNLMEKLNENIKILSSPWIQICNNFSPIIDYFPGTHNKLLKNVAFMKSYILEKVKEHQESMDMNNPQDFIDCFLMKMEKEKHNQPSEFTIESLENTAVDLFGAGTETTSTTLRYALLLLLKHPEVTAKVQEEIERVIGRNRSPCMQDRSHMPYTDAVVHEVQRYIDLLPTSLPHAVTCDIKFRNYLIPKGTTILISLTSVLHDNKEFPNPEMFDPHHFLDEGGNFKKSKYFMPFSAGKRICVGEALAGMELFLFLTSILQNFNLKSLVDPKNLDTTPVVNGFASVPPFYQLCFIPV

In general, IC50 refers to the concentration that inhibits the measured activity by half. In the case of `O=C(O)[C@H](Cc1ccc(-n2c(-c3ccc(C(F)(F)F)nc3)nc3cccnc32)cc1)NC1=C(Br)C(=O)C12CCCCC2`, the IC50 in series [1] was 8 nM. On the same count and under the same terms, the result for `O=C(O)[C@H](Cc1ccc(-n2c(-c3ccc(N4CCCCC4)nc3)nc3cccnc32)cc1)NC1=C(Br)C(=O)C12CCCCC2` reads 83 nM; that for `CN(C)c1ccc(-c2nc3cccnc3n2-c2ccc(C[C@H](NC3=C(Br)C(=O)C34CCCCC4)C(=O)O)cc2)cn1`, 22 nM; that for `CN(C)c1ccnc(-c2nc3cccnc3n2-c2ccc(C[C@H](NC3=C(Br)C(=O)C34CCCCC4)C(=O)O)cc2)c1`, 46 nM. `O=C(O)[C@H](Cc1ccc(-n2c(C3CC3)nc3cccnc32)cc1)NC1=C(Br)C(=O)C12CCCCC2` gave an IC50 in series [1] of 95 nM. Still for that read-out and setting: under `CC1(C)C(=O)C(Cl)=C1N[C@@H](Cc1ccc(-n2c(-c3cccnc3)nc3cccnc32)cc1)C(=O)O` stands 19 nM; under `CC1(C)C(=O)C(Br)=C1N[C@@H](Cc1ccc(-n2c(-c3cccnc3)nc3cccnc32)cc1)C(=O)O`, 10 nM. `O=C(O)[C@H](Cc1ccc(-n2c(C(F)(F)F)nc3cccnc32)cc1)NC1=C(Br)C(=O)C12CCCCC2`: the midpoint of inhibition in series [1], the IC50, lay at 22 nM. In series [1], `CSCCc1nc2cccnc2n1-c1ccc(C[C@H](NC2=C(Br)C(=O)C23CCCCC3)C(=O)O)cc1` yielded an IC50 of 11 nM. The same measure, in the same setting: the result for `N#CCc1nc2cccnc2n1-c1ccc(C[C@H](NC2=C(Br)C(=O)C23CCCCC3)C(=O)O)cc1` reads 10 nM; that for `CC1(C)C(=O)C=C1N[C@@H](Cc1ccc(-n2c(-c3cccnc3)nc3cccnc32)cc1)C(=O)O`, 126 nM.

In series [1], `O=C(O)[C@H](Cc1ccc(-n2c(-c3cccnc3)nc3cnccc32)cc1)NC1=CC(=O)C12CCCCC2` showed a concentration for half-maximal inhibition (IC50) of 1620 nM. Against the preceding compound, the IC50 is about 13-fold higher. On the same count and under the same terms, the result for `CC(C)(C)c1nc2cccnc2n1-c1ccc(C[C@H](NC2=C(Br)C(=O)C23CCCCC3)C(=O)O)cc1` reads 3 nM; that for `O=C(O)[C@H](Cc1ccc(-n2c(C3COCCN3)nc3cccnc32)cc1)NC1=C(Br)C(=O)C12CCCCC2` (stereo partly specified), 10 nM. On the same count and under the same terms, under `O=C(O)[C@H](Cc1ccc(-n2c(-c3ccc(Cl)nc3)nc3cccnc32)cc1)NC1=C(Br)C(=O)C12CCCCC2` stands 3 nM. The term microsomal CLint denotes the rate of metabolic loss divided by the concentration. As to `O=C(O)[C@H](Cc1ccc(-n2c(-c3cccnc3)nc3cccnc32)cc1)NC1=C(Br)C(=O)C12CCCCC2`, the microsomal CLint at 0.5 µM is 48 µL/min/mg in series [2], less than 1 µL/min/mg in series [4] and 11 µL/min/mg in series [7]. The IC50 in series [3] is 62000 nM; in series [1], 3 nM; in series [5], 10000 nM; in series [6], more than 100000 nM; in series [8], more than 100000 nM. For the compound `CC(C)c1nc2cccnc2n1-c1ccc(C[C@H](NC2=C(Br)C(=O)C23CCCCC3)C(=O)O)cc1`, the microsomal CLint at 0.5 µM turned out to be 38 µL/min/mg in series [2], 4 µL/min/mg in series [4] and 14 µL/min/mg in series [7]. Further, the half-maximal inhibitory concentration (IC50) in series [3] was 79000 nM; in series [1] it was 9 nM; in series [5] it was 18000 nM; in series [6], more than 100000 nM; in series [8] it was more than 100000 nM. On to `CNc1ccc(-c2nc3cccnc3n2-c2ccc(C[C@H](NC3=C(Br)C(=O)C34CCCCC4)C(=O)O)cc2)cn1`, for which the concentration for half-maximal inhibition (IC50) in series [1] was 9 nM.

For the compound `O=C(O)[C@H](Cc1ccc(-n2c(C3(C(F)(F)F)CC3)nc3cccnc32)cc1)NC1=C(Br)C(=O)C12CCCCC2`, the microsomal CLint at 0.5 µM is 52 µL/min/mg in series [2], 6 µL/min/mg in series [4] and 15 µL/min/mg in series [7]. Moreover, the IC50 in series [3] was 10000 nM; in series [1], 2 nM; in series [5] it was 8000 nM; in series [6], more than 100000 nM; in series [8], more than 100000 nM.

For `O=C(O)[C@H](Cc1ccc(-n2c(C3CCCNC3)nc3cccnc32)cc1)NC1=C(Br)C(=O)C12CCCCC2` (stereo partly specified), the IC50 in series [1] was found to be 6 nM.

Compound `O=C(O)[C@H](Cc1ccc(-n2c(-c3cccnc3)nc3cnccc32)cc1)NC1=C(Br)C(=O)C12CCCCC2` had a concentration for half-maximal inhibition (IC50) in series [1] of 236 nM.

`O=C(O)[C@H](Cc1ccc(-n2c(C3CCC3)nc3cccnc32)cc1)NC1=C(Br)C(=O)C12CCCCC2` displayed an IC50 in series [1] of 18 nM. Compared with the last compound, the IC50 is about 13-fold lower.

On to `CC(C)Cc1nc2cccnc2n1-c1ccc(C[C@H](NC2=C(Br)C(=O)C23CCCCC3)C(=O)O)cc1`, for which half-maximal inhibition in series [1] (IC50) required 11 nM. On the same count and under the same terms, under `Cc1nc2cccnc2n1-c1ccc(C[C@H](NC2=C(Br)C(=O)C23CCCCC3)C(=O)O)cc1` stands 570 nM. On the same count and under the same terms, under `O=C(O)[C@H](Cc1ccc(-n2c(C3CCNCC3)nc3cccnc32)cc1)NC1=C(Br)C(=O)C12CCCCC2` stands 13 nM; under `CC(C)SC1=C(N[C@@H](Cc2ccc(-n3c(-c4cccnc4)nc4cccnc43)cc2)C(=O)O)C2(CCCCC2)C1=O`, 2 nM. The same measure, in the same setting: under `O=C(O)[C@H](Cc1ccc(-n2c(-c3ccccc3)nc3cccnc32)cc1)NC1=C(Br)C(=O)C12CCCCC2` stands 71 nM; under `O=C(O)[C@H](Cc1ccc(-n2c(-c3cccnc3)nc3cnccc32)cc1)NC1=C(Cl)C(=O)C12CCCCC2`, 504 nM.

For `O=C(O)[C@H](Cc1ccc(-n2c(C3CCCCN3)nc3cccnc32)cc1)NC1=C(Br)C(=O)C12CCCCC2` (stereo partly specified), 3 nM corresponded to half-maximal inhibition in series [1] (IC50). On the same count and under the same terms, the result for `CSC1=C(N[C@@H](Cc2ccc(-n3c(-c4cccnc4)nc4cccnc43)cc2)C(=O)O)C2(CCCCC2)C1=O` reads 2 nM. On the same count and under the same terms, under `O=C(O)[C@H](Cc1ccc(-n2c(-c3cccnc3)nc3cc(F)ccc32)cc1)NC1=C(Br)C(=O)C12CCCCC2` stands 2680 nM; under `O=C(O)[C@H](Cc1ccc(-n2c(CC3CC3)nc3cccnc32)cc1)NC1=C(Br)C(=O)C12CCCCC2`, 8 nM; under `O=C(O)[C@H](Cc1ccc(-n2c(-c3cccnc3)nc3cccnc32)cc1)NC1=C(Cl)C(=O)C12CCCCC2`, 7 nM. On the same count and under the same terms, under `O=C(O)[C@H](Cc1ccc(-n2c(C3CCCC3)nc3cccnc32)cc1)NC1=C(Br)C(=O)C12CCCCC2` stands 14 nM. The compound `O=C(O)[C@H](Cc1ccc(-n2c(-c3cccnc3)nc3cccnc32)cc1)NC1=CC(=O)C12CCCCC2` displayed a half-maximal inhibitory concentration (IC50) in series [1] of 24 nM.

The values above are taken from ChEMBL document CHEMBL1157490, “Imidazopyridines as VLA-4 integrin antagonists” (Bioorg Med Chem Lett, 2008).
